Experimental data from ChEMBL document CHEMBL3297648, “Diterpenoids from the Chinese liverwort Heteroscyphus tener and their antiproliferative effects” (J Nat Prod, 2014).
Activity calls are given as the source filed them. The calls are words filed in the database; no cut-off is given here.

How the values were obtained:
PC-3 [1] = assay: Induction of apoptosis in human PC3 cells assessed as cleaved caspase-3 level at 20 uM after 12 hrs by western blot analysis; assay type: functional, cell-based
Method in brief: (§1)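 Cells exposed to 20 μM for the stated times. Lysis in RIPA plus protease inhibitors, BCA protein assay, equal protein on 12% SDS-PAGE, transfer to nitrocellulose. Blocking in 5% milk/TBST 1 h; primary antibodies overnight at 4 °C; secondary 1:2000 for 45 min; ECL detection. GAPDH served as loading control.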

DU-145 [2] = assay: Cell cycle arrest in human DU145 cells assessed as accumulation at subG1 phase at 20 uM after 24 hrs by propidium iodide staining based flow cytometry (reference value: 0.28%); assay type: functional
DU-145 [3] = assay: Induction of apoptosis in human DU145 cells assessed as necrotic cells at 20 uM after 4 hrs by Annexin V-FITC/propidium iodide staining based flow cytometry (reference value: 0.21%); assay type: functional
Method in brief: (§2)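 Cells seeded in 6-well plates for 24 h, then given 20 μM for the stated times. Cells were trypsinized, PBS-washed, stained with annexin V-FITC/PI, and analysed immediately by flow cytometry. Means ± SD of three independent experiments; Student's t test against untreated control.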

PC-3 [4] = assay: Induction of apoptosis in human PC3 cells assessed as necrotic cells at 20 uM after 8 hrs by Annexin V-FITC/propidium iodide staining based flow cytometry (reference value: 0.98%); assay type: functional; method in brief: as §2
[5] = Decrease in cyclin D1 protein expression in human DU145 cells by western blot analysis; assay type: functional, cell-based; conditions: DU-145, TDE = time-dependent effect
Method in brief: (§3)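 Western blot of cyclin D1, cyclin E, Cdk4 and p21 in PC3 and DU145 lysates. Lysis in RIPA buffer plus protease inhibitors, BCA quantification, 12% SDS-PAGE, nitrocellulose transfer, milk block, primaries overnight at 4 °C, secondary 1:2000 for 45 min, ECL read-out. GAPDH served as loading control.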

[6] = Cell cycle arrest in human PC3 cells assessed as accumulation at G0/G1 phase at 10 uM after 24 hrs by propidium iodide staining based flow cytometry (reference value: 66.57%); assay type: functional; conditions: PC-3
[7] = Cell cycle arrest in human PC3 cells assessed as accumulation at G0/G1 phase at 20 uM after 24 hrs by propidium iodide staining based flow cytometry (reference value: 66.57%); assay type: functional; conditions: PC-3
DU-145 [8] = assay: Induction of apoptosis in human DU145 cells assessed as late apoptotic cells at 20 uM after 12 hrs by Annexin V-FITC/propidium iodide staining based flow cytometry (reference value: 1.53%); assay type: functional; method in brief: as §2
PC-3 [9] = assay: Induction of apoptosis in human PC3 cells assessed as late apoptotic cells at 20 uM after 24 hrs by Annexin V-FITC/propidium iodide staining based flow cytometry (reference value: 7.92%); assay type: functional; method in brief: as §2
DU-145 [10] = assay: Induction of ROS generation in human DU145 cells at 20 uM pretreated for 1 hr with 5 mM antioxidant NAC measured after 24 hrs by DCFH-DA staining based flow cytometry; assay type: functional, cell-based
Method in brief: (§4)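 Cells in RPMI 1640 with 10% FBS, 5% CO2, 37 °C, treated at 50−70% confluence (DMSO vehicle). After exposure, cells were loaded with 10 μM DCFH-DA for 30 min at 37 °C, washed, resuspended in PBS, and read at once by flow cytometry. For NAC runs, cells got 5 mM NAC 1 h before compound. ROS reported as ratio relative to untreated control.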

PC-3 [11] = assay: Induction of apoptosis in human PC3 cells assessed as PARP cleavage at 20 uM after 12 hrs by western blot analysis; assay type: functional, cell-based; method in brief: as §1
DU-145 [12] = assay: Induction of apoptosis in human DU145 cells at 20 uM by Annexin V-FITC/propidium iodide staining based flow cytometry; assay type: functional, cell-based; conditions: TDE = time-dependent effect; method in brief: as §2
PC-3 [13] = assay: Induction of ROS generation in human PC3 cells at 20 uM pretreated for 1 hr with 5 mM antioxidant NAC measured after 24 hrs by DCFH-DA staining based flow cytometry; assay type: functional, cell-based; method in brief: as §4
[14] = Cell cycle arrest in human PC3 cells assessed as accumulation at S phase at 10 uM after 24 hrs by propidium iodide staining based flow cytometry (reference value: 22.07%); assay type: functional; conditions: PC-3
PC-3 [15] = assay: Increase in H2AX protein expression in human PC3 cells at 20 uM after 2 to 48 hrs by western blot analysis; assay type: functional, cell-based
Method in brief: (§5)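 Cells treated at 20 μM for various times, lysed in RIPA buffer with protease/phosphatase inhibitors, protein quantified by BCA. Equal protein run on 12% SDS-PAGE, transferred to nitrocellulose, blocked 1 h in 5% milk/TBST, primary antibodies overnight at 4 °C, secondary 1:2000 for 45 min, ECL detection on film. GAPDH used as loading control.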

PC-3 [16] = assay: Induction of ROS generation in human PC3 cells at 20 uM after 6 hrs by DCFH-DA staining based flow cytometry; assay type: functional, cell-based; method in brief: as §4
NCI-H1299 = assay: Antiproliferative activity against human NCI-H1299 cells assessed as inhibition of cell viability after 24 hrs by MTT assay; assay type: functional, cell-based; conditions: NCI-H1299, 24 h
Method in brief: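 Cells grown to 50–70% confluence (RWPE1 in K-SFM with pituitary extract and EGF; the other lines in RPMI 1640 with 10% FBS), 5% CO2, 37 °C. Treated for 24 h with DMSO vehicle, compounds, or cisplatin as positive control. MTT (5 mg/mL) added for 4 h, formazan dissolved in DMSO, absorbance read at 570 nm. Viability taken relative to untreated cells after blank subtraction, IC50 fitted from % viability, at least three experiments.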

DU-145 [17] = assay: Induction of apoptosis in human DU145 cells assessed as cleaved caspase-3 level at 20 uM after 12 hrs by western blot analysis; assay type: functional, cell-based; method in brief: as §1
PC-3 [18] = assay: Induction of apoptosis in human PC3 cells assessed as late apoptotic cells at 20 uM after 4 hrs by Annexin V-FITC/propidium iodide staining based flow cytometry (reference value: 7.92%); assay type: functional; method in brief: as §2
PC-3 [19] = assay: Induction of apoptosis in human PC3 cells assessed as early apoptotic cells at 20 uM after 12 hrs by Annexin V-FITC/propidium iodide staining based flow cytometry (reference value: 0.79%); assay type: functional; method in brief: as §2
PC-3 [20] = assay: Induction of apoptosis in human PC3 cells assessed as necrotic cells at 20 uM after 4 hrs by Annexin V-FITC/propidium iodide staining based flow cytometry (reference value: 0.98%); assay type: functional; method in brief: as §2
DU-145 [21] = assay: Induction of apoptosis in human DU145 cells assessed as PARP cleavage at 20 uM after 12 hrs by western blot analysis; assay type: functional, cell-based; method in brief: as §1
[22] = Decrease in cyclin E protein expression in human PC3 cells by western blot analysis; assay type: functional, cell-based; conditions: PC-3, TDE = time-dependent effect; method in brief: as §3
PC-3 [23] = assay: Induction of DNA damage in human PC3 cells assessed as gamma-H2AX phosphorylation at ser139 at 20 uM by western blot analysis; assay type: functional, cell-based; conditions: TDE = time-dependent effect; method in brief: as §5
[24] = target: Breast cancer type 1 susceptibility protein (Homo sapiens) (UniProt P38398); assay: Inactivation of BRCA1 in human PC3 cells assessed as decline in BRCA1 phosphorylation at Ser1524 at 20 uM after 8 hrs by western blot analysis; assay type: cell-based; conditions: PC-3; method in brief: as §5
Breast cancer type 1 susceptibility protein (Homo sapiens), sequence (P38398 whole entry, looked up): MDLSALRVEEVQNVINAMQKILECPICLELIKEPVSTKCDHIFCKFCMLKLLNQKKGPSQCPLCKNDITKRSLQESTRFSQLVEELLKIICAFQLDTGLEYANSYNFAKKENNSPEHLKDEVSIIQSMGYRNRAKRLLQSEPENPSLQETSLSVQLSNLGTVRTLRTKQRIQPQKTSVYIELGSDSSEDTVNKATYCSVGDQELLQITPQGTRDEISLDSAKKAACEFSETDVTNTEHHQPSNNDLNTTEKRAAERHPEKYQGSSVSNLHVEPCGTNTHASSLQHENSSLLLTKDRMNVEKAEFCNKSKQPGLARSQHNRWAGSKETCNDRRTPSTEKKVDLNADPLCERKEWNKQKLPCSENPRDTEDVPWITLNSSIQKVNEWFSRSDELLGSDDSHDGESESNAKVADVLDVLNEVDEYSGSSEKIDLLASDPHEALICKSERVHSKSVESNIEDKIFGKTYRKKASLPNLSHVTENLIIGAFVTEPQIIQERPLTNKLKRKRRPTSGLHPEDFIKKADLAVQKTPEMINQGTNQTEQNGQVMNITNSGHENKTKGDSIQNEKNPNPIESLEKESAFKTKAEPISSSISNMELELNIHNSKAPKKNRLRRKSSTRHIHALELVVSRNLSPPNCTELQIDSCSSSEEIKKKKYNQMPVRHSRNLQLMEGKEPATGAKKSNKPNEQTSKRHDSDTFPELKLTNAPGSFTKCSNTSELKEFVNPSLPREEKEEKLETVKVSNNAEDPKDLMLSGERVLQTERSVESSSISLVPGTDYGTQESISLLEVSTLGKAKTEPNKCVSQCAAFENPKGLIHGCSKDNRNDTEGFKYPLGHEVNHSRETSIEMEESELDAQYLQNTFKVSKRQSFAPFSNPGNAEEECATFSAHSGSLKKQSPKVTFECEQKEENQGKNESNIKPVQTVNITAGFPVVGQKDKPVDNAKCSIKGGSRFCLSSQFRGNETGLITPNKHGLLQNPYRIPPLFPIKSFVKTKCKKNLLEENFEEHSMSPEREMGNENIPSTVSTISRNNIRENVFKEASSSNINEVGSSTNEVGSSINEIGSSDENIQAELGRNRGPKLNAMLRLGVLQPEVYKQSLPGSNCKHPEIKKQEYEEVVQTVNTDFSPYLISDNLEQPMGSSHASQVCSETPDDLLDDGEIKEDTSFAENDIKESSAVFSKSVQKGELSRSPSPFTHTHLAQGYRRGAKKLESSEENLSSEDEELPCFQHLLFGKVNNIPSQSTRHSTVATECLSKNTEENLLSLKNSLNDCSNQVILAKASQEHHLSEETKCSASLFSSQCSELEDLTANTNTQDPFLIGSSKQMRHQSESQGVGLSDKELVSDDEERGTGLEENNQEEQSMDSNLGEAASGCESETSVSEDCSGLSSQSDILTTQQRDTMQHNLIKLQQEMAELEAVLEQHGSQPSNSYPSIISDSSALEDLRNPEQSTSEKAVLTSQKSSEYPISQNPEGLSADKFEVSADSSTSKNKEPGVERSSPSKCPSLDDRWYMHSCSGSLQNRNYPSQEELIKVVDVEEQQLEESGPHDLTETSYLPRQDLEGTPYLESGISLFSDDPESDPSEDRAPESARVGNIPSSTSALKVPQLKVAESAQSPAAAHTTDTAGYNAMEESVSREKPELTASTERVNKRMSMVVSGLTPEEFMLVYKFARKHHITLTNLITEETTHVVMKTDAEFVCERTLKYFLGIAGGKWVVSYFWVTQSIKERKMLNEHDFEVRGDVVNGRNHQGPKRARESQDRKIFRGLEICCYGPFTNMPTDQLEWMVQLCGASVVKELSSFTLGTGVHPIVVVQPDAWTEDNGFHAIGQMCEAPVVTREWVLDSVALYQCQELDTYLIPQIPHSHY

C=C[C@@](C)(O)CC[C@@H]1C(C)=CC[C@@H]2C(C)(C)CCC[C@@]12C
Activity (PC-3 [1]): Active
Activity (DU-145 [2]): 2.82%
Activity (DU-145 [3]): 1.54%
Activity (PC-3 [4]): 2.95%
inhibition [5]: tde
Activity [6]: 73%
Activity [7]: 82.5%
Activity (DU-145 [8]): 11.32%
Activity (PC-3 [9]): 66.46%
Activity (DU-145 [10]): inactive
Activity (PC-3 [11]): Active
Activity (DU-145 [12]): tde
Activity (PC-3 [13]): inactive
Activity [14]: 13.9%
Activity (PC-3 [15]): inactive
Activity (PC-3 [16]): inactive
IC50 (NCI-H1299): 35.1 µM
Activity (DU-145 [17]): Active
Activity (PC-3 [18]): 12.94%
Activity (PC-3 [19]): 3.51%
Activity (PC-3 [20]): 2.75%
Activity (DU-145 [21]): Active
inhibition [22]: tde
Activity (PC-3 [23]): tde
inhibition [24]: Active
